A selection: hits, their analogues and other compounds. The true share with any hit is near 3.4%.
rRNA inh HTS = selective bacterial rRNA inhibition in E. coli; E. coli WT GFP vs humanized-ribosome RFP mutants, fluorescence, 24 h; stronger effect = lower value; DMSO median 0, no signal -100; GFP signal change (wild-type ribosome), % (test concentration not listed); 350,000 tested, 1.6% active;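 active means significant combined selectivity score with lowered wild-type GFP, culture density cut under 30%, mutant RFP and density less affected; inactive means any of these conditions unmet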
MLL AF4-AF9 inh = blocks AF4 peptide binding to human AF9; inhibition, % at 10 µM; 350,000 tested, 0.47% active; P42568; AlphaScreen, biotin-AF4 peptide binding to FLAG-AF9;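 active means every replicate reaching a set inhibition limit, whatever the replicate mean, cut at about 25% in these data; inconclusive means mean inhibition reaches that limit but some replicates miss it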;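 further: 0% = plate neutral control median and 100% = total signal loss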
S100A4 MyoIIA = S100A4-myosin IIA interaction inhibition; S100A4/TAMRA-MyoIIA peptide fluorescence polarization; 360,000 tested, 0.14% active; inhibition, % at 10.7 µM;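 active means mean inhibition of at least 70% across replicates, with every replicate also reaching that level; inconclusive means mean inhibition reaches 70% but some replicates fall short; inactive means mean inhibition below 70%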
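Test system: S100A4 monomer protein. Medium: HEPES buffer with Ca2+, pH 7.2. Reagent: fluorescent myosin IIA peptide, 5 nM. Compound dosing: single-point compound testing. Timing: 5 min between mix addition and reading. Benchmarks: DMSO neutral and TFP positive wells.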
SIRT5 inh = inhibitors of human sirtuin-5 desuccinylase | 330,000 tested, 1.1% active | AID 652115 | Q9NXA8 | inhibition, % at 15 µM | Purified SirT5, succinyl-peptide AMC, trypsin-coupled fluorescence; in the data active means inhibition above about 15%; inconclusive means no clear call, values can overlap the other calls
ERAP1 inh = blocks human ERAP1 aminopeptidase activity; 340,000 tested, 0.15% active; AID 652197; recombinant ERAP1, Leu-AMC fluorescence, 60 min; inhibition, % at 10.7 µM;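 active means mean replicate inhibition of at least 30%, or all replicates individually reaching that 30% level; inactive means mean below 30% and not every replicate reaching it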;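 further: 0% = neutral control wells and 100% = L-leucinethiol positive control wells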
Target sequence (Q9NZ08 whole entry, looked up): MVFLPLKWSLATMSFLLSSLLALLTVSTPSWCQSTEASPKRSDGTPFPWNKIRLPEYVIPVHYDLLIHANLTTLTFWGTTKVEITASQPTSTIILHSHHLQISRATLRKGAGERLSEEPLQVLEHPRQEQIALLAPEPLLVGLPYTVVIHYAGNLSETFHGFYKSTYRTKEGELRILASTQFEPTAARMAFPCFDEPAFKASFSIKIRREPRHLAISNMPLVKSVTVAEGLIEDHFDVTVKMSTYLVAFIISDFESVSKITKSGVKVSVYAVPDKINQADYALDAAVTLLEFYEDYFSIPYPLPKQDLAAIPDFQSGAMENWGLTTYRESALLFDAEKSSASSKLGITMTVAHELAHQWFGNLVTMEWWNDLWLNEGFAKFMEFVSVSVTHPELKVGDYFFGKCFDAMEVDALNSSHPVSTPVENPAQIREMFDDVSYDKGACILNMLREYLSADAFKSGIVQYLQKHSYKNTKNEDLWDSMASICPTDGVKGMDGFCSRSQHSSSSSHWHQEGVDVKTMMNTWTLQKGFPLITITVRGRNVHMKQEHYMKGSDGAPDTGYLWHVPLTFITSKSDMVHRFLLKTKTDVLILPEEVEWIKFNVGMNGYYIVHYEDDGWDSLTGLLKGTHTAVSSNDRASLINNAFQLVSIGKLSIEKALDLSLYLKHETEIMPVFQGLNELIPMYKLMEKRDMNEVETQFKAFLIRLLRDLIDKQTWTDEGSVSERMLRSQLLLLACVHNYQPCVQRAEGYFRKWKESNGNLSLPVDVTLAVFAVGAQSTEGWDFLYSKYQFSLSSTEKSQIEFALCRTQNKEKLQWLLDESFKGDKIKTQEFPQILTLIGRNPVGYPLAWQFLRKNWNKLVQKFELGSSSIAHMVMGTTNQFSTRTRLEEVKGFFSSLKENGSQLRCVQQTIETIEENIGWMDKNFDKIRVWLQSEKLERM
E-sel inducer = E-selectin induction on HUVECs; P16581; HUVEC E-selectin immunofluorescence imaging; normalized: neutral wells 0, TNF-alpha wells 100; 260,000 tested, 0.37% active; AID 686992; activation, % at 7.58 µM;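 active means mean E-selectin-positive cell signal at least 10% of the positive control, reached in at least 60% of replicates, without over 20% cell loss; inconclusive means no rule given, readout overlaps actives, possibly toxicity-flagged; inactive means the rest, including those meeting only one limit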
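Assay system: HUVEC primary endothelial cells. Input: 3,000 HUVEC seeded per well. Doses: one compound dose added by pin transfer. Read-out basis: % PE-positive cells. Benchmarks: TNF-alpha high, DMSO low. Detection: immunofluorescence imaging. Buffer or medium: EGM-2, gelatin.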
Alpha interfer = AlphaScreen signal interference counter-screen hit. shares compounds with MLL AF4-AF9 inh. signal luminescence. AC50, µM (doses to about 12 µM), without a hit: top-dose activity change, negative = inhibition. 530 tested, 45% active; cut-off not given, nearly all actives have AC50 up to about 14 µM
* = called active by the depositor; ? = inconclusive; · = no result given.

SMILES | rRNA inh HTS | MLL AF4-AF9 inh | S100A4 MyoIIA | SIRT5 inh | ERAP1 inh | E-sel inducer | Alpha interfer
Cc1cc2c([nH]c3ccccc32)c(C)n1 | -36.9 | 0.6 | -0.6 | -35.4 | 7.4 | 4.4 | ·
CC[n+]1c(/C=C/c2ccc(N(C)C)cc2)ccc2ccccc21 | -71.4 | 49.7* | -22.6 | 6.7 | 7.2 | · | 5.84µM*
O=C(Cc1cccc(C(F)(F)F)c1)OCC(=O)N1CCN(S(=O)(=O)c2ccc(Cl)cc2)CC1 | -4.5 | 2.8 | -0.7 | 1.1 | -2.1 | · | ·
CO[C@@H]1CN(C)C(=O)c2ccc(NC(=O)c3ccno3)cc2OC[C@H](C)NC[C@H]1C | 4.9 | -18.5 | -75.7 | 2.5 | -8.1 | -0.2 | ·
C#CCOCCOCCOCCNc1nc(N2CCN(C(=O)[C@H](CCCN=C(N)N)n3cc(C(N)[C@@H](C)CC)nn3)CC2)nc(N2CCN(C(=O)[C@H](CCCCN)n3cc([C@@H](N)[C@H](C)CC)nn3)CC2)n1 (some centres undefined) | -16.2 | 46.1* | -0.7 | · | -4.8 | 0.0 | -9.7%
COc1cc(OC)c2c(-c3ccccc3)cc(=O)oc2c1C(CCN1CCCC(C)C1)c1ccc(N(C)C)cc1 (centres undefined) | -52.9 | 67.0* | 3.4 | · | 0.8 | · | 3µM*
Cc1cc2c(OCC(O)CNC3CCCCC3)cccc2[nH]1 (centres undefined) | 5.5 | 29.1* | -3.9 | -6.0 | -4.9 | · | -15.3%
COCCNCc1ccccc1 | 23.1 | -1.2 | -3.4 | -3.2 | -0.4 | · | ·
CN(C(=O)c1ccc(NC(=O)Cc2ccc(NC(=O)C3CCN(C(=O)c4ccccc4)CC3)cc2)cc1)C1CC1 | -1.3 | 37.5* | 3.2 | · | 1.3 | · | -15.5%
CCN1CCN(CC(=O)N2N=C(c3cccs3)CC2c2ccc(OC)c(OC)c2)C(=O)C1=O (centres undefined) | 0.0 | 0.8 | -0.4 | 2.8 | 2.0 | 5.1 | ·
CC(C)NC(=O)N1CC2(C1)[C@@H](c1ccccc1)[C@H](CO)N2C(=O)C1CCC1 | 2.4 | -2.3 | 13.5 | -3.4 | 0.4 | 0.3 | ·
COC(=O)c1ccc2nc(C)cc(Nc3ccc(N(C)C)cc3)c2c1 | -1.5 | 31.5* | 0.9 | 2.4 | 2.1 | -1.6 | -14.1%
COc1ccc(C2CC(=O)Oc3c(C(CCN4CCCC(C)C4)c4ccc(N(C)C)cc4)c(OC)cc(OC)c32)cc1 (centres undefined) | 3.6 | 44.1* | -2.1 | -1.5 | 0.9 | 0.0 | 1.83µM*
O=C1c2ccccc2NC(c2cccc([N+](=O)[O-])c2)N1O (centres undefined) | -9.3 | 27.9* | 0.2 | -3.2 | -4.5 | 0.6 | 10.9µM*
CN1CCN(C(c2ccccn2)c2cc(Cl)c3cccnc3c2O)CC1 (centres undefined) | -53.0 | 39.2* | 2.3 | -0.8 | 5.0 | · | -6.8%
COc1ccc(NC2CCCN(Cc3cccc4cnccc34)C2)cc1OC (centres undefined) | 10.4 | 26.1* | -7.0 | 2.5 | 2.5 | · | -28.1%
CCN(CC)CCNC(=O)c1ccc(NC(=O)c2cccc(S(=O)(=O)N3c4ccccc4CC3C)c2)cc1 (centres undefined) | -8.0 | 30.6* | 1.3 | -1.0 | 7.9 | 0.3 | -4.3%
c1ccc(CCNc2ccnc3cc4ccccc4cc23)cc1 | -48.9 | -6.6 | -0.8 | -4.0 | -6.5 | 1.0 | ·
COc1cc(O)c(C(CCN2CCCCC2)c2ccc(N(C)C)cc2)c(OC)c1 (centres undefined) | 3.0 | 33.3* | 3.3 | · | · | 0.2 | 12.1µM*
COc1cc(OC)c2c(-c3ccccc3)cc(=O)oc2c1C(CCN1CCCC1)c1ccc2c(c1)OCO2 (centres undefined) | 8.4 | 29.3* | -1.6 | · | 1.0 | · | -27.2%
COc1ccccc1Nc1c2c(nc3ccc(N)cc13)CCCC2 | 6.5 | 60.9* | -3.1 | 11.9 | 2.6 | · | -20.8%
CC(C)Nc1ccc(Nc2ccnc3cc4ccccc4cc23)cc1 | -60.5 | 83.5* | 0.2 | 0.2 | -3.5 | · | 2.98µM*
Cc1cccc(S(=O)(=O)N2C[C@@H](O)COC[C@@H]3O[C@@H](CC(=O)NCc4ccc5c(c4)OCO5)CC[C@H]32)c1 | -2.5 | 5.7 | 0.8 | 0.4 | -0.3 | 0.0 | ·
CCC[C@@H]1C[C@@H](C(=O)NC(C(C)Cl)[C@H]2O[C@H](SC)[C@H](O)[C@@H](O)[C@H]2O)N(C)C1 (some centres undefined) | · | -14.3 | 8.0 | -4.9 | -1.5 | -1.6 | ·
O=C(N/N=C/c1cc(Cl)cc([N+](=O)[O-])c1O)c1cccc(S(=O)(=O)N2CCOCC2)c1 | 6.9 | 35.9* | -4.4 | 1.4 | 0.2 | · | 11.9µM*
SMILES | rRNA inh HTS | MLL AF4-AF9 inh | S100A4 MyoIIA | SIRT5 inh | ERAP1 inh | E-sel inducer | Alpha interfer
COCc1cn(CC[C@H]2CC[C@@H](NC(=O)Nc3ccc(OC)cc3)[C@H](CO)O2)nn1 | 2.2 | -0.1 | 12.5 | -2.5 | -2.7 | -2.6 | ·
C#CCOCCOCCOCCNc1nc(N2CCN(C(=O)[C@H](CCCCN)n3cc([C@@H](N)CC(N)=O)nn3)CC2)nc(N2CCN(C(=O)[C@H](CCCCN)n3cc([C@@H](N)CC(N)=O)nn3)CC2)n1 | 15.3 | 36.6* | -4.3 | -7.4 | -0.1 | 0.1 | 3.3%
CCC(=O)NC(c1ccc(N(C)C)cc1)c1c(O)ccc2ccccc12 (centres undefined) | 10.9 | 24.1 | -4.0 | -1.3 | 2.2 | · | -17.2%
COCCNC(=O)C[C@H]1C=C[C@@H](NS(=O)(=O)c2ccc(C)cc2)[C@H](CO)O1 | 0.8 | 0.5 | 1.2 | 2.7 | 2.8 | 0.0 | ·
CCN(CC)c1ccc(/C=C/c2ccc3ccc(OC)cc3[n+]2CC)cc1 | -60.5 | 58.8* | 100.4* | -0.2 | 1.7 | · | 5.22µM*
O=S(=O)(Nc1ccc(C(O)(C(F)(F)F)C(F)(F)F)cc1)c1cccc2cccnc12 | -36.0 | -3.4 | -1.8 | 1.4 | · | 0.3 | ·
CC1(C(=O)NS(=O)(=O)c2cccc(Cl)c2)CCN1C(=O)C1(c2ccc(Cl)cc2)CC1 (centres undefined) | -5.2 | -5.3 | -2.2 | -1.8 | 18.0 | 0.3 | ·
C[C@H]1CN([C@@H](C)CO)C(=O)Cc2cc(NC(=O)Nc3ccc4c(c3)OCO4)ccc2O[C@@H]1CN(C)C(=O)Nc1ccc2c(c1)OCO2 | 1.7 | 1.2 | 38.4 | -0.4 | 0.1 | 0.6 | ·
C[C@@H]1CC=C[C@@H]2[C@H]1C(=O)N(Cc1ccccc1)[C@H]2c1cccc(Br)c1 | -3.6 | -7.6 | -0.7 | -2.2 | -0.2 | 0.4 | ·
